# Measured values pooled from the literature.
# Protocols differ between the studies behind these lines.
# Target: Serine/threonine-protein kinase Nek6 (NEK6, Homo sapiens, UniProt Q9HC98)
Structure (SMILES),assay,conditions,endpoint,value
CN1CC(Oc2cnc(C#N)cc2-c2ccn3nc(NC(=O)C4CC4)cc3c2)C1,"enzyme activity, inhibitor",1 µM,inhibition,2%
Cn1cc(Cl)c2c(Oc3c(F)cc(Nc4cc(Cl)nc(N)n4)cc3F)ccnc21,"cell-free assay, competition with immobilised ligand",0.1 µM,remaining binding,100%
FC(F)(F)Oc1cccc(-c2cnc3ccc(-c4ccncc4)nn23)c1,"enzyme activity, inhibitor, radiometric",1 µM,activity vs control,92%
CNC(=O)c1cc(Oc2ccc(NC(=O)Nc3ccc(Cl)c(C(F)(F)F)c3)cc2)ccn1,"enzyme activity, inhibitor",10 µM,inhibition,-16%
CCCS(=O)(=O)Nc1ccc(F)c(C(=O)c2c[nH]c3ncc(-c4ccc(Cl)cc4)cc23)c1F,"enzyme activity, inhibitor",1 µM,inhibition,< 10%
CC(C)CC(=O)N1CCc2nc(-c3ccc(Br)cc3)nc(N(C)Cc3ccccc3)c2C1,"cell-free assay, competition with immobilised ligand",0.1 µM,remaining binding,100%
Cc1cc(NC(=O)c2cccc3cc(-c4cccc5[nH]nc(N)c45)ccc23)ccc1F,"enzyme activity, inhibitor",0.1 µM,activity vs control,99%
CCCCN(CCCC)C(=O)CN1C[C@H](c2cc(OC)c3c(c2)OCO3)[C@@H](C(=O)O)[C@@H]1CC(C)(C)CCC,"cell-free assay, competition with immobilised ligand",1 µM,remaining binding,100%
CC/C(=N\NC(=O)NCc1cccc(O)c1)c1ccc(O)c(C)c1O,"enzyme activity, inhibitor",0.1 µM,inhibition,0.2%
COc1cc2ncnc(Nc3ccc(Oc4ccccc4)c(C)c3C)c2cc1OC,"enzyme activity, inhibitor",1 µM,inhibition,8%
O=C1NC(=O)c2cc(Nc3ccc(F)cc3)c(Nc3ccc(F)cc3)cc21,cell-free assay,0.5 µM,remaining signal,109%
CCN(CC)CCNC(=O)c1c(C)[nH]c(/C=C2\C(=O)Nc3ccc(F)cc32)c1C,"enzyme activity, inhibitor",10 µM,inhibition,-9%
C[C@H](NC(=O)c1cnc2n1[C@](C)(Cc1ccc(C#N)cc1)C(=O)N2c1cc(Cl)c(F)c(Cl)c1)C(=O)NC1(c2ccccn2)CC1,"cell-free assay, competition with immobilised ligand",1 µM,remaining binding,100%
CN(c1ncccc1CNc1nc(Nc2ccc3c(c2)CC(=O)N3)ncc1C(F)(F)F)S(C)(=O)=O,"enzyme activity, inhibitor",1 µM,inhibition,11.8%
